Test results published in publication PMC2246419 (EMBO Reports, 2008).

Tests used:
[1] = tested on: PKB Ser 473 phosphorylation in NIH3T3 cells; assay: Western blot of serum-stimulated PKB Ser 473 phosphorylation; assay type: cell-based, mouse
NIH3T3 cells [2] = assay: Cell division and growth curves; assay type: cell-based, mouse; settings: 800 nM
NIH3T3 cells [3] = assay: In vivo measurement of phosphoinositide levels in 32P-labelled cells; assay type: cell-based, mouse; settings: 800 nM
type Iα PtdInsP kinase = assay: In vitro lipid kinase assay, type Iα PtdInsP kinase; assay type: biochemical, mouse
NIH3T3 cells [4] = assay: Lysotracker staining of swollen vesicles; assay type: cell-based, mouse; settings: 800 nM 3 h, Lysotracker Red DND-99
Outline: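 NIH3T3 cells were exposed to test compound at 800 nM for 3 h. Lysotracker Red DND-99 (100 nM) was added to the medium for the final 0.5 h, and the acidotropic dye was imaged in the enlarged vesicles.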

ecotropic MLV retrovirus = assay: Viral production assay; assay type: cell-based, human; settings: 800 nM, TEFLY Mo producer cells
p110α = p110α (Bos taurus, UniProt P32871); assay: In vitro lipid kinase assay, GST-p110α; assay type: biochemical
p110α, sequence (P32871 whole entry): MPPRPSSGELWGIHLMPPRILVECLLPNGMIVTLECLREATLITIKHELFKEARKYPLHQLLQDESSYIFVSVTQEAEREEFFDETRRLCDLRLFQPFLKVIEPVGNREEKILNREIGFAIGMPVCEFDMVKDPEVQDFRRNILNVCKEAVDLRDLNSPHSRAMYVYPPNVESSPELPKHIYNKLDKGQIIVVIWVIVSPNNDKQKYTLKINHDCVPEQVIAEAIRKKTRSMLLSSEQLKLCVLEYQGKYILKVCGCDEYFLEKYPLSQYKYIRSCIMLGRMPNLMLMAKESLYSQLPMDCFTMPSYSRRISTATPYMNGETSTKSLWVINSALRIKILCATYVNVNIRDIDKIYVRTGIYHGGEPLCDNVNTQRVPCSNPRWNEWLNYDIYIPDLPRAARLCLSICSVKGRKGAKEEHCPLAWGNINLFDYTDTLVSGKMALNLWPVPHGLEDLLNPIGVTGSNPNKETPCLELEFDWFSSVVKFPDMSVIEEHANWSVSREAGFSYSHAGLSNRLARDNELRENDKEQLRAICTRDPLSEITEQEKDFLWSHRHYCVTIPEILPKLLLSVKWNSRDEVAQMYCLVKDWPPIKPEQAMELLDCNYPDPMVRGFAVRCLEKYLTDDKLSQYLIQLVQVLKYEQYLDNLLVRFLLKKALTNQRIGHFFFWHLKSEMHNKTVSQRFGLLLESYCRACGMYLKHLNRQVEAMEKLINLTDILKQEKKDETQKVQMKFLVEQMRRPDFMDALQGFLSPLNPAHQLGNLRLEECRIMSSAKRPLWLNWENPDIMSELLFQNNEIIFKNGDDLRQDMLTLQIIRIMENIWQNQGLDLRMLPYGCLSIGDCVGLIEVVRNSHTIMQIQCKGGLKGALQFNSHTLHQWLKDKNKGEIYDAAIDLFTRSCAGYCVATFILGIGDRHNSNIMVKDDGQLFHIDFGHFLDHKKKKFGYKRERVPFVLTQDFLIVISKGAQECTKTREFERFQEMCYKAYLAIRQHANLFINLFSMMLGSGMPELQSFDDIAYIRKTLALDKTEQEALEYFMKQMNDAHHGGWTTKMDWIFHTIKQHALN

type IIγ PtdInsP kinase = target: T1, type IIγ PtdInsP kinase (Homo sapiens, UniProt Q8TBX8); assay: In vitro lipid kinase assay, type IIγ PtdInsP kinase; assay type: biochemical; settings: even at 10 μM; data not shown
T1 sequence (Q8TBX8 1-421): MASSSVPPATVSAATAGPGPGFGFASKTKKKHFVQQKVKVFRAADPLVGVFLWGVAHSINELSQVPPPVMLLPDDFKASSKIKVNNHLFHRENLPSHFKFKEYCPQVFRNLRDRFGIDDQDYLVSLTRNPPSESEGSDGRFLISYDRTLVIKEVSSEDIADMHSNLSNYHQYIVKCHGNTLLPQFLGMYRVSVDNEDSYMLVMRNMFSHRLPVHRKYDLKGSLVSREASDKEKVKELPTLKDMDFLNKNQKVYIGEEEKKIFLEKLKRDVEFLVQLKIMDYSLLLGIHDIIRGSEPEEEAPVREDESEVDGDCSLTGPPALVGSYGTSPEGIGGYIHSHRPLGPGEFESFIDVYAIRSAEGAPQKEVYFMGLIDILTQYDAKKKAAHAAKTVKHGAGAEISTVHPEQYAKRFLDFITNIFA

SMILES	Effect on serum-stimulated phosphorylation of PKB ([1]; increasing concentrations)	Effect on cell division (NIH3T3 cells [2])	Decrease of PtdIns(3,5)P2 production (NIH3T3 cells [3]) [%]	Decrease of PtdIns(4,5)P2 (NIH3T3 cells [3])	Effect on all other phosphoinositides identified (NIH3T3 cells [3])	type Iα PtdInsP kinase IC50 fold greater than against PIKfyve (type Iα PtdInsP kinase)	IC50 (type Iα PtdInsP kinase; read-out: type Iα PtdInsP kinase IC50, mouse enzyme, data not shown) [µM]	Acidification of swollen vesicles (NIH3T3 cells [4])	Effect on PKB Ser 473 phosphorylation ([1]; 800 nM)	Reduction of virus released into the medium (ecotropic MLV retrovirus) [%]	IC50 (p110α; p110α IC50, 50 μM ATP, 100 μM PtdIns substrate) [µM]	p110α IC50 fold higher than for PIKfyve (p110α; same assay conditions) [fold]	Inhibition of type IIγ PtdInsP kinase (type IIγ PtdInsP kinase)
Oc1cccc(-c2nc(N3CCOCC3)c3oc4ncccc4c3n2)c1 [YM211103]	decreased												
Nc1ccc(C(=O)Nc2cccc(-c3nc(N4CCOCC4)c4oc5ncccc5c4n3)c2)cn1 [YM201636]		does not inhibit cell division	80	around 20%	remained largely unaltered	around 100 fold	> 2	poorly acidified	no influence	80	3	~100	did not inhibit
